From ChEMBL document CHEMBL1129609, “Synthesis and antiviral activity evaluation of some new aminoadamantane derivatives. 2” (1996)
In brackets after ≈: the same amount, converted by molar mass.

What was measured:
[1] = test system: Human alphaherpesvirus 1; assay: Antiviral activity against TK-HSV-1 virus infected HEF cell lines.; assay type: functional
In short: (§1)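 Human embryonic fibroblasts, from embryonic lung or embryonic skin-muscle, infected with the virus. Endpoint is the minimum inhibitory concentration that reduces virus-induced cytopathicity by 50%. Values are averages of at least two separate experiments.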

[2] = test system: Human alphaherpesvirus 1; assay: Antiviral activity against HSV-1 virus infected HEF cell lines.; assay type: functional; in short: as §1
[3] = test system: Coxsackievirus B4; assay: Antiviral activity against Coxsackie B4 virus infected vero cell lines.; assay type: functional; settings: Enterovirus B
In short: (§2)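 Vero (African green monkey kidney), HeLa (human epithelial) or HEL (human embryonic lung) cell monolayers infected with the virus. Readout is the minimum inhibitory concentration that reduces virus-induced cytopathicity by 50%. Values are averages of at least two separate experiments.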

[4] = test system: HeLa; assay: Effects on cell morphology of HeLa cell lines.; assay type: functional; settings: Homo sapiens
In short: (§3)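 HeLa (human epithelial) or Vero (African green monkey kidney) cells were examined under the microscope for changes in normal morphology. The value is the minimum concentration causing a detectable alteration, averaged from at least two separate experiments.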

[5] = test system: Enterovirus C; assay: Antiviral activity against polio 1 virus infected HeLa cell lines.; assay type: functional; in short: as §2
[6] = test system: Vesicular stomatitis virus; assay: Antiviral activity against vesicular stomatitis virus infected HeLa cell lines.; assay type: functional; in short: as §2
[7] = test system: MDCK; assay: Antiviral activity tested against influenza A,H1N1 virus infected MDCK cell lines.; assay type: functional; settings: Canis lupus familiaris
[8] = test system: Coxsackievirus B4; assay: Antiviral activity against Coxsackie B4 virus infected HeLa cell lines.; assay type: functional; settings: Enterovirus B; in short: as §2
[9] = test system: HEL; assay: Inhibition of HEL cell proliferation.; assay type: functional; settings: Homo sapiens
In short: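 Human embryonic lung fibroblasts were used for the proliferation assay. The value is the concentration that reduces cell proliferation by 50%, averaged from at least two separate experiments.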

[10] = test system: Mammalian orthoreovirus 1; assay: Antiviral activity against Reo 1 virus infected vero cell lines.; assay type: functional; in short: as §2
[11] = test system: Vaccinia virus; assay: Antiviral activity against vaccinia virus infected HEF cell lines.; assay type: functional; settings: Orthopoxvirus vaccinia; in short: as §1
[12] = test system: Influenza B virus; assay: Antiviral activity against influenza B virus infected MDCK cell lines.; assay type: functional
[13] = test system: Sindbis virus; assay: Antiviral activity against sindbis virus infected Vero cell lines.; assay type: functional; in short: as §2
[14] = test system: Human alphaherpesvirus 3; assay: Antiviral activity against TK+VZV virus infected HEL cell lines.; assay type: functional; in short: as §2
[15] = Antiviral activity against influenza A,H3N2 virus infected MDCK cell lines.; assay type: functional
[16] = test system: Vesicular stomatitis virus; assay: Antiviral activity against vesicular stomatitis virus infected HEF cell lines.; assay type: functional; in short: as §1
[17] = test system: Human betaherpesvirus 5; assay: Antiviral activity against HCMV virus infected HEL cell lines.; assay type: functional; in short: as §2
[18] = test system: Vero; assay: Effects on cell morphology of Vero cell lines.; assay type: functional; settings: Chlorocebus sabaeus; in short: as §3
[19] = test system: CCRF-CEM; assay: Cytotoxicity against CEM cell lines.; assay type: functional; settings: Homo sapiens
[20] = test system: HEF; assay: Effects on cell morphology of HEF cell lines.; assay type: functional; settings: Homo sapiens
In short: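 Human embryonic skin-muscle fibroblasts were examined under the microscope for changes in normal cell morphology. The value is the minimum concentration causing a microscopically detectable alteration, averaged from at least two separate experiments.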

[21] = test system: Human alphaherpesvirus 2; assay: Antiviral activity against HSV-2 virus infected HEF cell lines.; assay type: functional; in short: as §1
[22] = test system: Human immunodeficiency virus 2; assay: Antiviral activity against HIV-2 virus infected CEM cell lines.; assay type: functional, CCRF-CEM
[23] = test system: Human respirovirus 3; assay: Antiviral activity against parainfluenza 3 virus infected Vero cell lines.; assay type: functional; in short: as §2
[24] = Antiviral activity against influenza A,H2N2 virus infected MDCK cell lines.; assay type: functional
[25] = test system: MDCK; assay: Antiviral activity of compound was tested against morphology virus infec+ted MDCK cell lines.; assay type: functional; settings: Canis lupus familiaris
[26] = test system: Semliki Forest virus; assay: Antiviral activity against Semliki forest virus infected Vero cell lines.; assay type: functional; in short: as §2
[27] = test system: Human alphaherpesvirus 3; assay: Antiviral activity against TK-VZV virus infected HEL cell lines.; assay type: functional; in short: as §2
[28] = test system: Human immunodeficiency virus 1; assay: Antiviral activity against HIV-1 virus infected CEM cell lines.; assay type: functional, CCRF-CEM

SMILES	MIC50 [1] [mg/L]	MIC50 [2] [mg/L]	MIC50 [3] [mg/L]	MIC50 [4] [mg/L]	MIC50 [5] [mg/L]	MIC50 [6] [mg/L]	MIC50 [7] [mg/L]	MIC50 [8] [mg/L]	MIC50 [9] [mg/L]	MIC50 [10] [mg/L]	MIC50 [11] [mg/L]	MIC50 [12] [mg/L]	MIC50 [13] [mg/L]	MIC50 [14] [mg/L]	MIC50 [15] [mg/L]	MIC50 [16] [mg/L]	MIC50 [17] [mg/L]	MIC50 [18] [mg/L]	MIC50 [19] [mg/L]	MIC50 [20] [mg/L]	further results
CCCCN1CCCC1C12CC3CC(CC(C3)C1)C2 (stereo unspecified)	> 40	> 40	> 100	200 (≈ 765 µM)	> 100	> 100	4 (≈ 15.3 µM)	> 100	> 50	> 100	> 40	> 80	> 100	> 50	> 100	> 40	> 50	> 200	74 (≈ 283 µM)	100 (≈ 382 µM)	MIC50 [21]: > 40 mg/L; MIC50 [22]: > 40 mg/L; MIC50 [23]: > 100 mg/L; MIC50 [24]: 44.5 mg/L (≈ 170 µM); MIC50 [25]: 250 mg/L (≈ 956 µM); MIC50 [26]: > 100 mg/L; MIC50 [27]: > 20 mg/L; MIC50 [28]: > 40 mg/L
C1CCC2(C1)CCCN2CC12CC3CC(CC(C3)C1)C2	> 40	> 40	> 100	200 (≈ 731 µM)	> 100	> 100	> 150	> 100	> 50	> 100	> 40	> 100	> 100	32 (≈ 117 µM)	> 47	> 100	> 50	> 400	59 (≈ 216 µM)	100 (≈ 366 µM)	MIC50 [21]: > 40 mg/L; MIC50 [22]: > 40 mg/L; MIC50 [23]: > 100 mg/L; MIC50 [24]: > 60 mg/L; MIC50 [25]: > 250 mg/L; MIC50 [26]: > 100 mg/L; MIC50 [27]: 20 mg/L (≈ 73.1 µM); MIC50 [28]: > 40 mg/L
